How the values were obtained:
[1] = target: Secreted effector protein (Yersinia pestis, UniProt O68720); assay: Inhibition of Yersinia pestis YOpH
Summary of the method: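 Phosphatase activity was read at 25 °C with p-NPP at its Km (1.7 mM). The buffer was 50 mM 3,3-dimethylglutarate pH 7.0 with 50 mM NaCl, 1 mM EDTA and 10% DMSO. Initial rates came from hydrolysis at 420 nm, 30 to 150 s after mixing. Percent inhibition was measured and IC50 values were calculated from it.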

[2] = target: T1, Tyrosine-protein phosphatase non-receptor type 1 (Homo sapiens, UniProt P18031); assay: Inhibition of PTP1B
T1 sequence (P18031 whole entry): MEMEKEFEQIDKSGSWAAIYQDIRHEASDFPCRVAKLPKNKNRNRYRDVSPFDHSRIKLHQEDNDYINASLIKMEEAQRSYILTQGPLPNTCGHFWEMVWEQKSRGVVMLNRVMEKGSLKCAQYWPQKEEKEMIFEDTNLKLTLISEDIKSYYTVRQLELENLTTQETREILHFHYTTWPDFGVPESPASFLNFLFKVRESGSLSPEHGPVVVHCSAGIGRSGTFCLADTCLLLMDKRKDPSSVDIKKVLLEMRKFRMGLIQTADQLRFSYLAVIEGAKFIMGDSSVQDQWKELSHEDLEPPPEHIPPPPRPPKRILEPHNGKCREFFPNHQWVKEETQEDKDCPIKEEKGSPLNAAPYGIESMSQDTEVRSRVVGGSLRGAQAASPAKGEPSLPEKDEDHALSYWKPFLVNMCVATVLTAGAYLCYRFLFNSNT
Summary of the method: (§1)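 Medium: 10% DMSO, 1 mM EDTA, 50 mM NaCl, 50 mM 3,3-dimethylglutarate, pH 7.0. Initial rates taken as absorbance at 420 nm from 30 to 150 s after mixing. IC50 derived from percent inhibition.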

[3] = target: T2, Tyrosine-protein phosphatase non-receptor type 7 (Homo sapiens, UniProt P35236); assay: Inhibition of HePTP
T2 sequence (P35236 whole entry): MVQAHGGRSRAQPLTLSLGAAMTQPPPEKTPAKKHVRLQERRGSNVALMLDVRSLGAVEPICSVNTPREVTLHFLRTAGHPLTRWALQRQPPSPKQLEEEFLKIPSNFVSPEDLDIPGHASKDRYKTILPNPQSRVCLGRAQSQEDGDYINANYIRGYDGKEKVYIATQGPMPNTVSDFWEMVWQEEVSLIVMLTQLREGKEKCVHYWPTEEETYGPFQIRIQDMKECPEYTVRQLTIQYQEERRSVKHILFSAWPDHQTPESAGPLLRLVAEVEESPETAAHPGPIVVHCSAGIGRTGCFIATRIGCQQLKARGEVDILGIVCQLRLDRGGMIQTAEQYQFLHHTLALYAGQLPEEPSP
Summary of the method: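 HePTP assayed with 4-methylumbelliferyl phosphate at 174 μM (its measured Km) at 25 °C in 10% DMSO, 1 mM EDTA, 50 mM NaCl, 50 mM 3,3-dimethylglutarate, pH 7.0. Initial rates read as fluorescence (ex 340, em 460 nm) from 0 to 150 s after mixing. IC50 derived from percent inhibition.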

[4] = target: T3, Tyrosine-protein phosphatase non-receptor type 2 (Homo sapiens, UniProt P17706); assay: Inhibition of TCPTP; summary of the method: as §1
T3 sequence (P17706 whole entry): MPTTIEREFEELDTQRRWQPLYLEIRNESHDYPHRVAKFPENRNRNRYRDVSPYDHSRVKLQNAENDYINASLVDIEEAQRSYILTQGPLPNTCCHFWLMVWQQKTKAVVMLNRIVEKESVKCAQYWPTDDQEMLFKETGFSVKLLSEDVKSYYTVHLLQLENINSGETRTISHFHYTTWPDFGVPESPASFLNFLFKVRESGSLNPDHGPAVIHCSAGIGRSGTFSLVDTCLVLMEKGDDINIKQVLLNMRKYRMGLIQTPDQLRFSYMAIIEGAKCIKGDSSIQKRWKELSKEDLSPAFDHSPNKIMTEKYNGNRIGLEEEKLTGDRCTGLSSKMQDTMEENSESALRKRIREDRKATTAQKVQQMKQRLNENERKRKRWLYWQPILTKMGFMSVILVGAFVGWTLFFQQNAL

[5] = Selectivity ratio of IC50 for TCPTP to IC50 for PTP1B

Sequence of Secreted effector protein (O68720 whole entry): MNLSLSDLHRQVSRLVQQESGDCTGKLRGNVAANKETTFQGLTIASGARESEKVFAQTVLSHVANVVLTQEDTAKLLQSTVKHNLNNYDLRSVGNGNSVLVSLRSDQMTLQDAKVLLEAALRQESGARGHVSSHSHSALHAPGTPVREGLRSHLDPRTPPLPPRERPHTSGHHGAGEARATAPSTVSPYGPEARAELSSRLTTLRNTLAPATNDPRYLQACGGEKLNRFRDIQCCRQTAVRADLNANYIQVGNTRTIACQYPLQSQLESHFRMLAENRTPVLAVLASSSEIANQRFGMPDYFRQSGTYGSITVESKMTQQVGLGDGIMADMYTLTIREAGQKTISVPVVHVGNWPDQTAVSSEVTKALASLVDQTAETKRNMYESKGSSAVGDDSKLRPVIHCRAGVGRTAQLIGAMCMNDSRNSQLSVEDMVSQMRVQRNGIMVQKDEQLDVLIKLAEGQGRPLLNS

## N#Cc1ccc(Oc2ccc(NC(=O)c3cc(COc4ccc(C(=O)C(=O)O)cc4)ccc3COc3ccc(C(=O)C(=O)O)cc3)cc2)cc1
[1]
  IC50: 1300 nM

## CC(C)c1ccc(Oc2ccc(NC(=O)c3cc(COc4ccc(C(=O)C(=O)O)cc4)ccc3COc3ccc(C(=O)C(=O)O)cc3)cc2)cc1
[1]
  IC50: 800 nM

## COc1ccc(Oc2ccc(NC(=O)c3cc(COc4ccc(C(=O)C(=O)O)cc4)ccc3COc3ccc(C(=O)C(=O)O)cc3)cc2)cc1
[1]
  IC50: 1100 nM

## O=C(O)C(=O)c1ccc(OCc2ccc(COc3ccc(C(=O)C(=O)O)cc3)c(C(=O)Nc3ccc(Oc4ccc(SC(F)(F)F)cc4)cc3)c2)cc1
[2]
  IC50: 1600 nM
[1]
  IC50: 50 nM
[3]
  IC50: 53000 nM
[4]
  IC50: 4000 nM

## Cc1ccccc1Oc1ccc(NC(=O)c2cc(COc3ccc(C(=O)C(=O)O)cc3)ccc2COc2ccc(C(=O)C(=O)O)cc2)cc1
[1]
  IC50: 230 nM

## O=C(O)C(=O)c1ccc(OCc2ccc(COc3ccc(C(=O)C(=O)O)cc3)c(C(=O)Nc3cccc(OCc4ccccc4)c3)c2)cc1
[1]
  IC50: 100 nM

## O=C(O)C(=O)c1ccc(OCc2ccc(COc3ccc(C(=O)C(=O)O)cc3)c(C(=O)Nc3ccc(Oc4cccc(F)c4)cc3)c2)cc1
[1]
  IC50: 220 nM

## Cc1ccc(Oc2ccc(NC(=O)c3cc(COc4ccc(C(=O)C(=O)O)cc4)ccc3COc3ccc(C(=O)C(=O)O)cc3)cc2)cc1
[1]
  IC50: 190 nM

## O=C(O)C(=O)c1ccc(OCc2ccc(COc3ccc(C(=O)C(=O)O)cc3)c(C(=O)Nc3ccc(Oc4ccc(F)cc4)cc3)c2)cc1
[1]
  IC50: 110 nM

## O=C(O)C(=O)c1ccc(OCc2ccc(COc3ccc(C(=O)C(=O)O)cc3)c(C(=O)Nc3ccc(Oc4ccc(-c5ccccc5)cc4)cc3)c2)cc1
[2]
  IC50: 220 nM
[1]
  IC50: 30 nM
[3]
  IC50: 21000 nM
[4]
  IC50: 6500 nM

## CSc1ccc(Oc2ccc(NC(=O)c3cc(COc4ccc(C(=O)C(=O)O)cc4)ccc3COc3ccc(C(=O)C(=O)O)cc3)cc2)cc1
[1]
  IC50: 110 nM

## CCCCCCc1ccc(Oc2ccc(NC(=O)c3cc(COc4ccc(C(=O)C(=O)O)cc4)ccc3COc3ccc(C(=O)C(=O)O)cc3)cc2)cc1
[2]
  IC50: 1200 nM
[1]
  IC50: 90 nM
[3]
  IC50: 28000 nM
[4]
  IC50: 2300 nM

## O=C(O)C(=O)c1ccc(OCc2ccc(COc3ccc(C(=O)C(=O)O)cc3)c(C(=O)Nc3ccc(Oc4ccc(F)cc4F)cc3)c2)cc1
[1]
  IC50: 910 nM

## CCCCc1ccc(Oc2ccc(NC(=O)c3cc(COc4ccc(C(=O)C(=O)O)cc4)ccc3COc3ccc(C(=O)C(=O)O)cc3)cc2)cc1
[1]
  IC50: 200 nM

## O=C(O)C(=O)c1ccc(OCc2ccc(COc3ccc(C(=O)C(=O)O)cc3)c(C(=O)Nc3ccc(Oc4ccccc4)cc3)c2)cc1
[1]
  IC50: 240 nM
[5]
  Ratio IC50: < 2

## O=C(O)C(=O)c1ccc(OCc2ccc(COc3ccc(C(=O)C(=O)O)cc3)c(C(=O)Nc3ccc(Oc4ccc(Cl)c(Cl)c4)cc3)c2)cc1
[1]
  IC50: 210 nM

## CCc1ccc(Oc2ccc(NC(=O)c3cc(COc4ccc(C(=O)C(=O)O)cc4)ccc3COc3ccc(C(=O)C(=O)O)cc3)cc2)cc1
[2]
  IC50: 490 nM
[1]
  IC50: 70 nM
[3]
  IC50: 52000 nM
[4]
  IC50: 3500 nM

From ChEMBL document CHEMBL1240524, “A focused library of protein tyrosine phosphatase inhibitors” (J Med Chem, 2010)
